According to ChEMBL document CHEMBL4513216, “Probing the Open Global Health Chemical Diversity Library for Multistage-Active Starting Points for Next-Generation Antimalarials” (ACS Infect Dis, 2020):

Assay: Toxicity liver stage against HepG2, at 10uM
Assay type: cell-based
Parameters: test concentration 10 uM, cell line HepG2-A16-CD81EGFP
Settings: human, HepG2-A16-CD81EGFP cells; read-out: INHIBITION
In short: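 Uninfected HepG2-A16-CD81EGFP cells, 3 × 10^3 per well, 1536-well, plated on prespotted compound at 10 μM final, parasite-free screening media added to match infected plates; puromycin 10 μM positive, DMSO 0.5% negative; run in parallel with 48 h PbLuc assay at 37 °C, 5% CO2; viability by CellTiter-Glo luminescence, normalized to controls.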

Structure (SMILES)	cytotoxicity at 10 µM [%]
c1cncc(O[C@H]2COCCN(Cc3c[nH]c4ccccc34)C2)c1	0.208
O=C(O)CCCC(=O)N1CCC(c2noc3cc(F)ccc23)CC1	-4.66
CC(C)NC(=O)N(Cc1cc(O)nc2ccccc12)C(C)C	0.266
O=C(NCCc1cccc(F)c1)C1(n2cnnn2)CCCCC1	1.04
C[C@H]1C[C@H]2CN(C(=O)C3=CCCC3)CC[C@H]2O1	3.76
Cn1nccc1-c1nc2c(cc1C(=O)O)CCN(CC1CC1)CC2	-119
O=C(NCC1CC1)[C@@H]1C[C@@H]2CCN(Cc3ccoc3)C[C@@H]2O1	-2.65
CCN1C[C@@H]2CN(C(=O)c3ccsc3)C[C@@H]2C1=O	-6.57
O=C(O)c1ccc2[nH]cc(CN3CCOCC3)c2c1	-9.48
Cc1ccc(-c2csc(N)c2C#N)cc1	-1.61
COc1nn(C)c2c1CCCN(C(=O)c1ccccc1)C2	-9.76
C[C@H]1C[C@H]2CN(C(=O)c3ccncn3)CC[C@H]2O1	-20.9
COc1ccc2c(c1)C1(CCN(Cc3ccncc3)CC1)N(C)CC2	-14.2
Cc1nc(NCc2ccc(F)cc2)cc(C(=O)N2CCOCC2)n1	-9.14
CCCNC(=O)c1cnc(N(C)C)nc1COC	3.17
Cc1ccccc1C(=O)N1CCOC(c2ncc(CN(C)C)[nH]2)C1 (stereo not given)	0.53
Oc1cc(-c2ccsc2)nc(C2CCN(Cc3cccnc3)CC2)n1	2.95
CC(=O)NC(Cc1c[nH]c2cc(F)ccc12)C(=O)Nc1nncs1 (stereo not given)	1.22
CCOC(=O)NCC(=O)Nc1nc2ccccc2n1C(C)(C)C	-4.62
CN(C)S(=O)(=O)N(C)C(c1cccnc1)c1ccc(F)c(F)c1 (stereo not given)	-3.53
CC(NC(=O)c1ccoc1)C(=O)N(C)Cc1ccc(O)cc1 (stereo not given)	-3.59
CN(CCSc1nncn1C(C)(C)C)c1ccccc1	24

Structure (SMILES)	cytotoxicity at 10 µM [%]
Cc1noc(CN(Cc2ccc3c(c2)OCCO3)Cc2ccco2)n1	-10.8
Cn1ccc(C(=O)Nc2cccc(-c3ccc4c(c3)CCO4)n2)cc1=O	-1.26
O=C(NCCc1cccnc1)NCCc1cccs1	-1.51
CCNC(=O)c1ccc(NC2CCOC3(CCCCC3)C2)nn1 (stereo not given)	-3
O=C(NC1CC1)c1ccc(SCc2cscn2)cc1	1.26
CC(CNS(N)(=O)=O)Oc1ccc(Cl)cc1 (stereo not given)	-5.37
Cc1cc(OCCC(=O)Nc2cccc(F)c2)nnc1C	-2.32
CCc1ccc(NC(C(N)=O)c2ccc(F)cc2)cc1 (stereo not given)	2.27
O=C(CNC(=O)c1ccccc1Cl)Nc1nccs1	-3.09
CCn1ccnc1S(=O)(=O)Cc1c(C)cc(C)c(C(C)=O)c1C	8.5
CN(C)C(=O)c1cccc(CCNS(C)(=O)=O)c1	-6.46
COc1c(CNCc2cccnc2OC(C)C)c(C(C)C)nn1C	11.1
O=C(NC1CCCCC1)NC1CCCc2c1cnn2CCO (stereo not given)	8.39
CC(C)CCNC(=O)c1cccnc1Oc1cccnc1	-0.379
COc1ccnc(N2CCN(C(=O)c3cnc(C4CC4)s3)CC2)n1	-5.35
Cc1noc(CN(CCc2ccco2)Cc2cccc(C#N)c2)n1	3.04
CC(C)(C)OC(=O)N1CCC(C(=O)NCc2ccccc2)C1 (stereo not given)	17.7
CCN1CC(C(=O)NC(C)(C)C(=O)OC)CC1=O (stereo not given)	-143
CC(C)C(=O)N1CCC(NC2CCSCC2)C1 (stereo not given)	-3.54
CC(C)(C)NC(=O)Cn1cc(C(N)=O)c(-c2ccccc2)n1	-12.8
CCN(CC)Cc1ccccc1NC(=O)N(C)Cc1ccccc1O	-1.57
NC(=O)C(Nc1cccc(CO)c1)c1ccc(Br)cc1 (stereo not given)	9.17

Structure (SMILES)	cytotoxicity at 10 µM [%]
CC1CCN(c2ccc(CNC(=O)NCCn3ccnc3)cn2)CC1	-9.48
N#CCc1ccc(OCC(=O)NS(=O)(=O)c2ccc(Br)s2)cc1	-5.46
COC(=O)NC1(C(=O)Nc2ccc(-c3cc[nH]n3)cc2)CCCC1	-11.2
Cc1cc(NS(=O)(=O)CC2CCCCO2)ccc1F (stereo not given)	-11.7
Cc1cc(CNC(=O)N2CCOC(c3ccccc3Cl)C2)no1 (stereo not given)	0.658
CC(C)Cn1ccnc1CNC(=O)N1CCCC1CN1CCOCC1 (stereo not given)	-6.29
Cc1cc(C2CCCN2S(=O)(=O)c2cnn(C)c2)on1 (stereo not given)	-5.22
CCc1nc(C2CCCN2c2ncc(C(F)(F)F)cc2Cl)no1 (stereo not given)	5.64
COC(=O)CNC(=O)C1(NC(=O)c2ccc3[nH]ncc3c2)CCCC1	-2.23
CC(C)(C(=O)NCc1n[nH]c(=O)[nH]1)c1ccc(F)cc1	7.52
CC(O)CN1CCN(C(=O)c2cn(-c3ccccc3Cl)nn2)CC1 (stereo not given)	0.361
Cc1cccnc1NC(=O)C1CCCN1Cc1ccccc1 (stereo not given)	10.2
O=C(O)c1csc(S(=O)(=O)N2CCCc3ccc(F)cc32)c1	16.6
CS(=O)(=O)c1ccc(OCCNCc2ccc(F)cc2F)cc1	-8.25
O=C(Nc1ccccc1)N1CC(C(=O)N2CCCC2)C2(CCOCC2)C1 (stereo not given)	-82.4
Cc1ccc(S(=O)(=O)N2CCC3(CC(C(=O)NCC(C)C)=NO3)C2)cc1 (stereo not given)	-0.819
Cn1cc(-c2cnc(N3CCOCC3)nc2)cc1C(=O)N1CCOCC1	9.8
CCN1CC(CN(C)Cc2nc(-c3cccc(C)c3)oc2C)CC1=O (stereo not given)	-9.8
COc1ccccc1OCCCn1c(C)c(C)oc1=O	0.129
O=C(c1ccc(Cl)cc1)N1CCC2(CC1)C(=O)Nc1ccccc12	-145
CCc1cc(NC2CCOCC2)n2nc(C)c(C)c2n1	0.551
CCc1nc(C)c(-c2nccn2CC2CCCCO2)[nH]1 (stereo not given)	3.98

Structure (SMILES)	cytotoxicity at 10 µM [%]
CCNc1ccnc(NC2CCN(CC(N)=O)CC2)n1	-15.7
Cn1ncnc1-c1ccnc(NCc2ccccn2)n1	-2.46
CCC[C@H]1CN(S(C)(=O)=O)C[C@@H]1NC(=O)CCCn1ccnc1	4.47
Cc1cc(=O)c2ccccc2n1CC1CCCN(C)C1 (stereo not given)	-5.82
Cc1cc(CN2CCC(CNC(=O)c3ccc(C#N)cc3)C2)[nH]n1 (stereo not given)	-138
COc1cc(-c2nc(C3CC3)nn2-c2ccnc(C)c2)nc(OC)n1	2.64
CCC[C@@H]1CN(Cc2c[nH]c(CC3CCCC3)n2)C[C@H]1C(=O)O	4.86
CCCc1cc(C(=O)N(Cc2cccnc2)C2CCCCC2)[nH]n1	-11.2
Cc1csc2c(N3CCNC(C(=O)N4CCCC4)C3)ncnc12 (stereo not given)	-5.6
O=C(CC(F)(F)F)N1CCc2[nH]nc(-c3ccc4c(c3)OCO4)c2C1	-149
O=C(CC[C@@H]1CCCN2CCCC[C@H]12)N1CCC(c2nnc[nH]2)CC1	2.61
CC(=O)N1CCCCC1c1ncnn1-c1ccc2nc(C)sc2c1 (stereo not given)	-12
CN(CCc1cn[nH]c1)C(=O)C1CC(=O)N(Cc2cccnc2)C1 (stereo not given)	-0.812
COc1cccc2c1OCC(CNC(=O)CCCN1CCOCC1)C2 (stereo not given)	16.6
Cc1ccc2cc(C3(O)CCN(C(=O)CN4CCCC4)CC3)ccc2n1	2.57
COc1ccc(C2CC(=O)Nc3c2cnn3C2CCCC2)cc1 (stereo not given)	-9.41
CCCn1ncc2c(C(=O)Nc3cnn(CC)c3C)cc(C3CC3)nc21	-0.842
COC1CCN(C(=O)CCn2cccn2)CC1	-13.4
Cc1nc(C)n(CC2CCCN2CCCc2nc3ccccc3o2)n1 (stereo not given)	-8.58
Cn1cnc(S(=O)(=O)NCCCN2CCCC2)c1Cl	-11.6
Cc1cc(C2CCCN2Cc2cc(=O)n(C)c(=O)n2C)no1 (stereo not given)	-20.6
Cc1csc(N2CCN(C(=O)C3(C#N)CCCC3)CC2)n1	-12.6

Structure (SMILES)	cytotoxicity at 10 µM [%]
CCNC(=O)NC(=O)CNc1cc(C#N)ccc1OCC	-19.7
CN(Cc1ccc(O)cc1)C(=O)NCc1nnc2n1CCCCC2	-11.1
COc1ccc(-c2nc(CN3CCc4cnc(C)nc4C3)no2)cc1	-7.1
CCn1cnnc1CNC(=O)NC(c1cccs1)C1CCCC1 (stereo not given)	-11.2
O=C(NCCCn1nc2ccccn2c1=O)NCc1ccccc1	-16.1
COc1ccc(OCCC(=O)N2CCCC2Cn2cccn2)cc1 (stereo not given)	-39
CCc1csc(C2CCCN(C(=O)c3ccc4[nH]nnc4c3)C2)n1 (stereo not given)	-17.1
CN(Cc1ccco1)C(=O)CN1CCCC1Cn1cccn1 (stereo not given)	1.55
CCn1cnnc1CNC(=O)c1cc(Cl)ccc1OC	5.87
O=C(Nc1cccnc1)[C@@H]1COC[C@H]2CN(C3CCCC3)C[C@H]21	5.74
CCN1C[C@H]2[C@@H](C1)N(C(=O)Cc1ccsc1)CC[C@H]2OC	6.8
O=C(C1=CCCC1)N1CCC[C@]2(C[C@@H](OCc3ccncc3)CO2)C1	-6.5
CCN1CCN(C)C(=O)C12CCN(Cc1ccsc1)CC2	1.14
c1ncn(Cc2cn3c(n2)CN(CC2CCCCC2)CC3)n1	-123
O=C(c1cocn1)N1CC[C@H]2OCC[C@@]2(COc2ncccc2F)C1	-127
c1cc(CN2Cc3nccn3CC(Cn3cncn3)C2)ccn1 (stereo not given)	-134
CN(C)C(=O)COC[C@]12COC[C@H]1CN(Cc1ccccc1)C2	-5.78
CN(C)C(=O)N1C[C@H]2CCC[C@@]2(COc2ccccn2)C1	3.24
CN1[C@@H](C(=O)NCC2CC2)C[C@@H]2CN(Cc3ccsc3)C[C@@H]21	-4.04
CSc1ncc(C(=O)N2C[C@@H]3CC[C@H]2CN(S(=O)(=O)N(C)C)C3)cn1	0.0773
CC(=O)N1C[C@H]2CC[C@@H](C1)N(S(=O)(=O)c1ccc(F)cc1Cl)C2	-0.756
CC(C)CS(=O)(=O)N1C[C@@H]2C[C@H](C(=O)Nc3cccnc3)[C@H](C1)O2	-1.55
